ChEMBL document CHEMBL3046184, “New analogues of (E)-β-farnesene with insecticidal activity and binding affinity to aphid odorant-binding proteins” (J Agric Food Chem, 2011)
Activity calls are given as the source filed them. The rule behind the calls is not given here.

Legend:
Aphis gossypii = test: Insecticidal activity against 3 day old Aphis gossypii (cotton aphid) in compound treated cabbage leaves at 600 microg/mL at 24 to 26 degC for 24 hr; format: functional, organism-based
Method in brief: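 Compound was dissolved in acetone/methanol/water (1:1:18). Cabbage leaves (~5 cm) bearing aphids were dipped for 5 s and air-dried, then held in Petri dishes. Dead aphids were counted. Solvent served as the negative control and thiacloprid as the positive reference.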

[1] = molecular target: T1, Odorant-binding protein 3 (Acyrthosiphon pisum) (UniProt C1KUY3); test: Displacement of fluorescent probe 1-NPN from Acyrthosiphon pisum (pea aphid) recombinant OBP3 by competitive binding assay
T1 sequence (whole entry): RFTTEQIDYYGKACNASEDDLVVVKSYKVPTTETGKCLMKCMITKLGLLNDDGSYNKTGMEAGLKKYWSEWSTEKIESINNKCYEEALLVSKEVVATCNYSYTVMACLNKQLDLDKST
Method in brief: (§1)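 Recombinant A. pisum OBP and the probe 1-NPN were each at 2 μM in 50 mM Tris-HCl, titrated with competitor to 2-16 μM final. Excitation was at 337 nm, with emission recorded at 380-450 nm and intensity read at the maximum (406-409 nm). The IC50 was taken as the concentration halving initial fluorescence, and Ki = IC50/(1+[1-NPN]/K1-NPN) using free 1-NPN.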

[2] = molecular target: T2, Odorant-binding protein 1 (Acyrthosiphon pisum) (UniProt C1KUY1); test: Displacement of fluorescent probe 1-NPN from Acyrthosiphon pisum (pea aphid) recombinant OBP1 by competitive binding assay; method in brief: as §1
T2 sequence (whole entry): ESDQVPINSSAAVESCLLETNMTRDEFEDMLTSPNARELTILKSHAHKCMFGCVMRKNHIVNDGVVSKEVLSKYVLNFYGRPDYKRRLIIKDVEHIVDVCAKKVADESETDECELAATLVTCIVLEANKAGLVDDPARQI

[3] = Displacement of fluorescent probe 1-NPN from Acyrthosiphon pisum (pea aphid) recombinant OBP2 by competitive binding assay

SMILES | Activity [1] | Activity [2] | Activity [3] | Activity (Aphis gossypii)
CC(C)=CCC/C(C)=C/COC(=O)c1cc(-c2ccccc2)nn1C(C)(C)C |  |  |  | Active
CC(C)=CCC/C(C)=C/COC(=O)c1c(F)cccc1F | Active | Active | Active | 
CC(C)=CCC/C(C)=C/COC(=O)c1cc(-c2ccccc2)nn1-c1ccccc1 |  |  |  | Active
CC(C)=CCC/C(C)=C/COC(=O)c1cc(C(C)C)nn1C(C)(C)C | Active |  |  | 
N#C/N=C1\SCCN1Cc1ccc(Cl)nc1 | Active |  |  | 

The next lines start with results.

Activity [1] | Activity [2] | Activity [3] | SMILES | Activity (Aphis gossypii)
Active | Active | Active | CC(C)=CCC/C(C)=C/COC(=O)c1cc(-c2ccccc2)nn1-c1ccc([N+](=O)[O-])cc1 | 
Active | Active | Active | CC(C)=CCC/C(C)=C/COC(=O)c1ccc(Br)cc1 | Active
Active | Active | Active | CC(C)=CCC/C(C)=C/COC(=O)c1cc(C(C)C)nn1-c1ccc([N+](=O)[O-])cc1 | 
Active |  |  | CC(C)=CCC/C(C)=C/COC(=O)c1cc(C)nn1C(C)(C)C | 
Active |  |  | CCCc1cc(C(=O)OC/C=C(\C)CCC=C(C)C)n(C(C)(C)C)n1 | 
